From PubChem BioAssay
In the library only some 4.8% were active in any assay of this set; here they are far more common.
Jurkat NFkB inh: inhibitors of induced NF-kB luciferase reporter, primary screen, TCR NF-kB activation inhibitor project, cell-based, luminescence, uHTS; Jurkat, PMA/ionomycin-induced NF-kB luciferase reporter; inhibition, % at 4 µM; 330,000 tested, 0.53% active; in the data active = inhibition above about 50%
697 NFkB inh: inhibitors of PMA/ionomycin-induced NF-kB reporter, 697 cells, primary screen, B-cell NF-kB inhibitor project, cell-based, luminescence, uHTS | 697 B-cell NF-kB luciferase reporter, 16 h | inhibition, % at 4 µM | 330,000 tested, 0.33% active | AID 435022, 2010; in the data active = inhibition above about 35%
HSF-1 act: HSF-1 activators, primary screen, NIH3T3-HGL cells, MG132 stress, luminescence, single point; NIH3T3-HGL HSF-1 luciferase reporter, 8 h; 100% = twice DMSO control signal; activation, % at 9 µM; 300,000 tested, 1.7% active; AID 504408, 2011;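 active = mean replicate activation of at least 50% with a set share of replicates each reaching 50%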;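 also: 0% = median of the neutral control wells and 100% = twice that signal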
HSF1 inh: HSF1 inhibitors in luciferase reporter cells, primary screen, cell-based, NIH3T3, luminescence | NIH3T3-HGL HSE-luciferase, MG132-induced, luminescence 8 h; hits give low values | activity change, negative = inhibition, % at 7.5 µM (by protocol) | 300,000 tested, 0.77% active;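 active = more than half of replicate wells show activity change below -50%, luminescence cut by over half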;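 also: luciferase reports HSF-1 transcriptional activity via heat shock element; 0% = median of DMSO wells and -100% = zero luminescence signal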
GPR7 antag: GPR7 receptor antagonists, primary screen, cell-based, fluorescence, single concentration; 290,000 tested, 1.1% active; GPR7-expressing cells, fluorescence antagonist assay; Neuropeptides B/W receptor type 1 (Homo sapiens), P48145; inhibition, % at 4.4 µM; in the data active = inhibition above about 16%, passing the limit was not always enough;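 also: cells stimulated with the agonist NPW; 0% = agonist with vehicle and 100% = vehicle without agonist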
Target sequence (P48145 whole entry, looked up): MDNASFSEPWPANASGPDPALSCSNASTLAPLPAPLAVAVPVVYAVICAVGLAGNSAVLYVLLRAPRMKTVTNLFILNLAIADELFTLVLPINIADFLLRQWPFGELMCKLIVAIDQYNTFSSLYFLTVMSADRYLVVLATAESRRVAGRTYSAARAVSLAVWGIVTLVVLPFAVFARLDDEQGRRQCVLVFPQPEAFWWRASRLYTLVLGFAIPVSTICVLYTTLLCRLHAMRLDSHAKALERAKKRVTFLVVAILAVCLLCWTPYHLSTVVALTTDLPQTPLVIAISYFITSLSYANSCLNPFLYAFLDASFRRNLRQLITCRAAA
T cruzi inh: inhibitors of intracellular T. cruzi growth, primary screen, luminescence, NIH3T3 host cells. T. cruzi beta-gal in NIH3T3, 90 h. inhibition, % (concentration not given with the values). 300,000 tested, 1.4% active. AID 1885, 2009;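 active = mean inhibition across valid replicates above about 55%, limit read from the data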;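 also: signal also drops with host cell toxicity which is not excluded here; 0% = plate median of DMSO wells and 100% = zero luminescence signal; higher percent means less beta-gal luminescence so fewer parasites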
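Assay system: NIH/3T3 host cells with β-galactosidase reporter T. cruzi; input: 5,000 host fibroblasts per well; compound: single 50 nL compound addition per well in DMSO; timing: ≥90 h infection period, 3 h prior cell attachment; measured by: GalScreen β-gal luminescence, detergent lysis, 60 min; evaluation: percent inhibition of parasite-derived β-gal signal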
Starred values were filed as active, the others as inactive.

Screening CCOC(=O)C1CCCN(Cc2ccc(O)c(OC)c2)C1 (stereo not given) returned Jurkat NFkB inh -12.2, 697 NFkB inh -7.9, HSF-1 act 9.8, HSF1 inh -0.8, GPR7 antag 2.2 and T cruzi inh 57.7*.
`O=C(C1CC1)N1CCN(c2ccnc3cc(Cl)ccc23)CC1` gave Jurkat NFkB inh 12.2, 697 NFkB inh 22.1, HSF-1 act -5.4, HSF1 inh -7.7, GPR7 antag -6.5 and T cruzi inh 0.9.
For Cn1c(C(=O)OC(C(=O)NC2CCCCC2)c2cccnc2)cc2sccc21 (stereo not given) the results were Jurkat NFkB inh -14.1, 697 NFkB inh -21.4, HSF-1 act 13.9, HSF1 inh 2.9, GPR7 antag -2.0 and T cruzi inh 38.5.
`CCOc1ccccc1C1c2[nH]c3ccccc3c2C[C@H]2C(=O)N(C3CCN(Cc4ccccc4)CC3)CC(=O)N12` (stereo not given in full) gave Jurkat NFkB inh -5.1, 697 NFkB inh -8.5, HSF-1 act 0.2, HSF1 inh 8.8, GPR7 antag 17.5 and T cruzi inh 62.1*.
COC(=O)c1ccccc1NC(=O)C(=O)NCc1ccncc1 was read as Jurkat NFkB inh 20.7, 697 NFkB inh 9.1, HSF-1 act 7.0, HSF1 inh -2.5, GPR7 antag -3.3 and T cruzi inh -12.3.
COC(=O)[C@@]12CCCN1[C@H](c1ccc(-c3cccc(Cl)c3)c(OC)c1)[C@H]1C(=O)N(C)C(=O)[C@H]12 was read as Jurkat NFkB inh 5.6, 697 NFkB inh -8.4, HSF-1 act -51.8, HSF1 inh -38.8 and T cruzi inh -1.5.
Cc1[nH]c2ccccc2c1C=NNC(=O)c1cc(-c2cccnc2)nc2ccccc12 was read as Jurkat NFkB inh -10.0 and 697 NFkB inh -2.2.
`O=S(=O)(c1ccc2c(c1)OCCO2)N1C[C@@H]2C[C@H]1CN2S(=O)(=O)c1c(F)cccc1F` gave Jurkat NFkB inh -5.6 and 697 NFkB inh 11.7.
`C[C@H](CO)N1C[C@H](C)[C@@H](CN(C)C(=O)Nc2ccc3c(c2)OCO3)Oc2c(NC(=O)c3ccncc3)cccc2C1=O` gave Jurkat NFkB inh 5.5 and 697 NFkB inh 14.8.
C#CCOCCOCCOCCNc1nc(N2CCN(C(=O)CCCCCCCCCCNC(=O)[C@H](CCCCN)n3cc(C)nn3)CC2)nc(N2CCN(C(=O)CCCCCCCCCCNC(=O)[C@@H]([C@H](C)O)n3cc(C)nn3)CC2)n1 was read as Jurkat NFkB inh 10.1 and 697 NFkB inh -3.5.
Screening COc1ccc(C2=NN(C(=O)c3cccs3)C(c3ccccc3OC)C2)cc1OC (stereo not given) returned Jurkat NFkB inh -10.4, 697 NFkB inh -10.1, HSF-1 act 9.3, HSF1 inh -5.2, GPR7 antag -17.0 and T cruzi inh 28.4.
Cc1[nH]n(-c2ccccc2)c(=O)c1C1(C(F)(F)F)C(=O)N(c2ccc(F)cc2)C2=C1C(=O)CC(C)(C)C2 (stereo not given) was read as Jurkat NFkB inh -16.8, 697 NFkB inh 7.0, HSF-1 act 1.0, HSF1 inh 3.0, GPR7 antag -0.9 and T cruzi inh 1.4.
`O=c1cc(-c2c(F)c(F)c(F)c(F)c2F)oc2c(F)c(F)c(F)c(F)c12` gave Jurkat NFkB inh 14.5, 697 NFkB inh -22.8, HSF-1 act -94.8, HSF1 inh -94.4*, GPR7 antag 6.2 and T cruzi inh 60.6*.
CN(C)C(=S)SCC(=O)Nc1ccc(Cl)cc1Cl was read as Jurkat NFkB inh -28.3, 697 NFkB inh -35.0, HSF-1 act 61.4*, HSF1 inh 27.8, GPR7 antag -5.9 and T cruzi inh -1.2.
Cc1ccc(SCc2ccc(C(=O)Nc3cccc([N+](=O)[O-])c3C)cc2)cc1 was read as Jurkat NFkB inh 6.8, 697 NFkB inh -32.4, HSF-1 act -7.0, HSF1 inh -5.0, GPR7 antag -15.9 and T cruzi inh 59.5*.
COc1ccccc1NS(=O)(=O)c1cc(NC(=O)CNC(=O)c2ccccc2)ccc1C was read as Jurkat NFkB inh -8.5, 697 NFkB inh 10.5, HSF-1 act 1.5, HSF1 inh -2.0, GPR7 antag -0.2 and T cruzi inh -0.9.
Screening Oc1ccccc1N1CCN(c2ncnc3scc(-c4ccc(F)cc4)c23)CC1 returned Jurkat NFkB inh 12.6, 697 NFkB inh -1.8, HSF-1 act -87.0, HSF1 inh -83.2*, GPR7 antag 5.2 and T cruzi inh 3.3.
`CCc1ccc(N(C(=O)c2snc(C(N)=O)c2N)C(C(=O)NCCC(C)C)c2c[nH]c3ccccc23)cc1` (stereo not given) gave Jurkat NFkB inh 10.8, 697 NFkB inh 9.8, HSF-1 act 56.7*, HSF1 inh 13.7, GPR7 antag -9.5 and T cruzi inh 9.8.
`O=C(CC12CC3CC(CC(C3)C1)C2)NC(=S)NCc1ccco1` gave Jurkat NFkB inh -10.9, 697 NFkB inh -11.0, HSF-1 act 16.7, HSF1 inh -5.7, GPR7 antag -9.7 and T cruzi inh 56.2*.
For O=C(CSc1nnc(-c2ccco2)n1Cc1ccccc1)OC1CCCCC1 the results were Jurkat NFkB inh -64.0, 697 NFkB inh -84.1, HSF-1 act 78.7*, HSF1 inh 47.4, GPR7 antag 6.1 and T cruzi inh 0.5.
Cn1c(SCC(=O)N2c3ccccc3Sc3ccccc32)nc2ccccc21 was read as Jurkat NFkB inh 9.5, 697 NFkB inh 8.9, HSF-1 act 7.0, HSF1 inh -7.3, GPR7 antag 0.9 and T cruzi inh 58.8*.
`Cc1ccc(NC(=O)n2ncc3c(C)cccc32)cc1F` gave Jurkat NFkB inh -113.2, 697 NFkB inh -156.4, HSF-1 act 61.0*, HSF1 inh 30.9, GPR7 antag 1.7 and T cruzi inh -8.4.
`O=C(C(=O)N1CCN(c2ccccc2)CC1)c1cn(CC(=O)N2CCCCCC2)c2ccccc12` gave Jurkat NFkB inh 15.9, 697 NFkB inh 11.7, HSF-1 act -4.5, HSF1 inh 5.4, GPR7 antag -6.6 and T cruzi inh 34.7.
CN1/C(=C\C(=S)Nc2ccccc2)C(C)(C)c2ccccc21 was read as Jurkat NFkB inh -11.2, 697 NFkB inh -9.1, HSF-1 act 10.3, HSF1 inh 6.0, GPR7 antag -2.3 and T cruzi inh 35.9.
`Cc1cnc(NC(=O)CSc2nnc(-c3ccccc3)o2)s1` gave Jurkat NFkB inh -96.5, 697 NFkB inh -137.9, HSF-1 act 61.2*, HSF1 inh 46.4, GPR7 antag -15.3 and T cruzi inh -11.4.
CCc1nn(CC(=O)NCCc2ccc(OC)cc2OC)c(=O)c2cc3occc3n12 was read as Jurkat NFkB inh 12.3, 697 NFkB inh 9.7, HSF-1 act 4.4, HSF1 inh 7.1, GPR7 antag -15.9 and T cruzi inh 6.9.
